Tested on: HEK-293T
Assay: Multiplex assay against HEK293T
Assay type: toxicity, cell-based
Settings: human
Outline: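 Cells stained live at seeding with Hoechst33342, BioTracker Green Microtubule Cytoskeleton Dye, MitoTracker Red and Annexin V Alexa Fluor 680 were imaged on a CQ1 microscope at 37°C and 5% CO2 after compound addition. Their classification by CellPathfinder machine-learning gating ran from Hoechst high-intensity objects versus normal cells, to healthy, pyknosed or fragmented nuclei among normal cells, to mitotic or apoptotic among pyknosed cells. Tubulin, mitochondrial-mass and membrane-permeability phenotypes are per cents of healthy-nucleus cells.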

[1] = 12 h, 1 µM, compound concentration 1 uM, replicate 1
[2] = 12 h, 1 µM, compound concentration 1 uM, replicate 2
[3] = 12 h, 10 µM, compound concentration 10 uM, replicate 1
[4] = 12 h, 10 µM, compound concentration 10 uM, replicate 2
[5] = 24 h, 1 µM, compound concentration 1 uM, replicate 1
[6] = 24 h, 1 µM, compound concentration 1 uM, replicate 2
[7] = 24 h, 10 µM, compound concentration 10 uM, replicate 1
[8] = 24 h, 10 µM, compound concentration 10 uM, replicate 2
[9] = 48 h, 1 µM, compound concentration 1 uM, replicate 1
[10] = 48 h, 1 µM, compound concentration 1 uM, replicate 2
[11] = 48 h, 10 µM, compound concentration 10 uM, replicate 1
[12] = 48 h, 10 µM, compound concentration 10 uM, replicate 2

Cc1onc(-c2ccccc2Cl)c1C(=O)N(C)c1ccc(Cl)cc1
Population Apoptotic (%) [1]: 35% | Population Fragmented Nuclei (%) [1]: 8% | Population Healthy Nuclei (%) [1]: 79% | Population Hoechst High Intensity Objects (%) [1]: 9% | Population Membrane Permeable-Phenotype (%) [1]: 0% | Population Mitochondria Different-Phenotype (%) [1]: 41% | Population Mitotic Cells (%) [1]: 64% | Population Normal (%) [1]: 90% | Population Pyknosed Nuclei (%) [1]: 12% | Population Tubulin-Different-Phenotype (%) [1]: 25% | Total Cell Count [1]: 375 | Population Apoptotic (%) [2]: 37% | Population Fragmented Nuclei (%) [2]: 3% | Population Healthy Nuclei (%) [2]: 84% | Population Hoechst High Intensity Objects (%) [2]: 6% | Population Mitochondria Different-Phenotype (%) [2]: 59% | Population Mitotic Cells (%) [2]: 62% | Population Normal (%) [2]: 93% | Total Cell Count [2]: 320 | Population Apoptotic (%) [3]: 38% | Population Fragmented Nuclei (%) [3]: 7% | Population Healthy Nuclei (%) [3]: 79% | Population Hoechst High Intensity Objects (%) [3]: 12% | Population Membrane Permeable-Phenotype (%) [3]: 0% | Population Mitochondria Different-Phenotype (%) [3]: 49% | Population Mitotic Cells (%) [3]: 61% | Population Normal (%) [3]: 87% | Population Pyknosed Nuclei (%) [3]: 13% | Population Tubulin-Different-Phenotype (%) [3]: 43% | Total Cell Count [3]: 357 | Population Apoptotic (%) [4]: 45% | Population Fragmented Nuclei (%) [4]: 4% | Population Healthy Nuclei (%) [4]: 80% | Population Hoechst High Intensity Objects (%) [4]: 6% | Population Mitochondria Different-Phenotype (%) [4]: 65% | Population Mitotic Cells (%) [4]: 54% | Population Normal (%) [4]: 93% | Population Pyknosed Nuclei (%) [4]: 14% | Population Tubulin-Different-Phenotype (%) [4]: 35% | Total Cell Count [4]: 330 | Population Apoptotic (%) [5]: 23% | Population Fragmented Nuclei (%) [5]: 9% | Population Healthy Nuclei (%) [5]: 81% | Population Hoechst High Intensity Objects (%) [5]: 5% | Population Membrane Permeable-Phenotype (%) [5]: 1% | Population Mitochondria Different-Phenotype (%) [5]: 21% | Population Mitotic Cells (%) [5]: 76% | Population Normal (%) [5]: 94% | Population Pyknosed Nuclei (%) [5]: 9% | Population Tubulin-Different-Phenotype (%) [5]: 14% | Total Cell Count [5]: 523 | Population Apoptotic (%) [6]: 42% | Population Fragmented Nuclei (%) [6]: 5% | Population Hoechst High Intensity Objects (%) [6]: 3% | Population Mitochondria Different-Phenotype (%) [6]: 44% | Population Mitotic Cells (%) [6]: 57% | Population Normal (%) [6]: 96% | Population Pyknosed Nuclei (%) [6]: 12% | Population Tubulin-Different-Phenotype (%) [6]: 18% | Total Cell Count [6]: 383 | Population Apoptotic (%) [7]: 45% | Population Fragmented Nuclei (%) [7]: 8% | Population Healthy Nuclei (%) [7]: 79% | Population Hoechst High Intensity Objects (%) [7]: 5% | Population Membrane Permeable-Phenotype (%) [7]: 1% | Population Mitochondria Different-Phenotype (%) [7]: 32% | Population Mitotic Cells (%) [7]: 54% | Population Normal (%) [7]: 94% | Population Pyknosed Nuclei (%) [7]: 12% | Population Tubulin-Different-Phenotype (%) [7]: 20% | Total Cell Count [7]: 478 | Population Apoptotic (%) [8]: 29% | Population Fragmented Nuclei (%) [8]: 7% | Population Healthy Nuclei (%) [8]: 82% | Population Hoechst High Intensity Objects (%) [8]: 3% | Population Membrane Permeable-Phenotype (%) [8]: 0% | Population Mitochondria Different-Phenotype (%) [8]: 47% | Population Mitotic Cells (%) [8]: 70% | Population Normal (%) [8]: 96% | Population Pyknosed Nuclei (%) [8]: 9% | Total Cell Count [8]: 413 | Population Apoptotic (%) [9]: 21% | Population Fragmented Nuclei (%) [9]: 14% | Population Healthy Nuclei (%) [9]: 79% | Population Hoechst High Intensity Objects (%) [9]: 2% | Population Membrane Permeable-Phenotype (%) [9]: 0% | Population Mitochondria Different-Phenotype (%) [9]: 11% | Population Mitotic Cells (%) [9]: 78% | Population Normal (%) [9]: 97% | Population Pyknosed Nuclei (%) [9]: 6% | Population Tubulin-Different-Phenotype (%) [9]: 9% | Total Cell Count [9]: 932 | Population Apoptotic (%) [10]: 31% | Population Fragmented Nuclei (%) [10]: 11% | Population Healthy Nuclei (%) [10]: 82% | Population Membrane Permeable-Phenotype (%) [10]: 1% | Population Mitochondria Different-Phenotype (%) [10]: 23% | Population Mitotic Cells (%) [10]: 68% | Population Pyknosed Nuclei (%) [10]: 5% | Population Tubulin-Different-Phenotype (%) [10]: 12% | Total Cell Count [10]: 620 | Population Apoptotic (%) [11]: 33% | Population Fragmented Nuclei (%) [11]: 14% | Population Healthy Nuclei (%) [11]: 76% | Population Hoechst High Intensity Objects (%) [11]: 3% | Population Membrane Permeable-Phenotype (%) [11]: 1% | Population Mitochondria Different-Phenotype (%) [11]: 16% | Population Mitotic Cells (%) [11]: 66% | Population Normal (%) [11]: 96% | Population Pyknosed Nuclei (%) [11]: 8% | Population Tubulin-Different-Phenotype (%) [11]: 15% | Total Cell Count [11]: 755 | Population Apoptotic (%) [12]: 20% | Population Fragmented Nuclei (%) [12]: 12% | Population Healthy Nuclei (%) [12]: 81% | Population Membrane Permeable-Phenotype (%) [12]: 0% | Population Mitochondria Different-Phenotype (%) [12]: 25% | Population Mitotic Cells (%) [12]: 79% | Population Pyknosed Nuclei (%) [12]: 6% | Population Tubulin-Different-Phenotype (%) [12]: 16% | Total Cell Count [12]: 652

Source: ChEMBL document CHEMBL5058577, “EUbOPEN Chemogenomics Library 2 (Multiplex)” (2022)
